101 compounds from PubChem BioAssay AID522 (The Scripps Research Institute Molecular Screening Center, 2006) can be followed below.

SMILES strings stand for the structures. Out of some 65,000 compounds screened, about 1,200 (1.8%) were called active.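 Rule for the calls: active = activation above the mean activation of all tested compounds plus 3 SD (cut at about 50% in these data); inactive = the rest.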 The sample as a whole holds a higher share of actives than the screen did.

Sequence of Steroidogenic factor 1 (Homo sapiens) (Q13285 whole entry, looked up, the tested form may be a part): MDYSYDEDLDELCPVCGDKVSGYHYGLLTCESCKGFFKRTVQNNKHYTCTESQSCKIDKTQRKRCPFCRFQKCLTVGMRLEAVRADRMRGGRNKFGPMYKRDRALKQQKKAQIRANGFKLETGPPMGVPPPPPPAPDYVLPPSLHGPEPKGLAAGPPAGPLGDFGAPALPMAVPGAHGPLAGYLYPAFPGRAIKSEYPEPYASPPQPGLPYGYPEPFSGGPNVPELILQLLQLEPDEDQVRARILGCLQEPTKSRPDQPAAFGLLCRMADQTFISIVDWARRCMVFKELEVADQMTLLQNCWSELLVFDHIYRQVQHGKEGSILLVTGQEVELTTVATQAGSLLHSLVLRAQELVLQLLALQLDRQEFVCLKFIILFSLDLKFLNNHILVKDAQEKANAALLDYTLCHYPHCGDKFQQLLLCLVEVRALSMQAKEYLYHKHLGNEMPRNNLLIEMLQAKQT

This assay concerns the target Steroidogenic factor 1 (Homo sapiens) (UniProt Q13285). The assay can be described thus: activators of human SF-1, primary screen, cell-based, CHO-K1, Gal4-SF-1 LBD, luciferase luminescence (AID 522). The following applies: CHO-K1 Gal4-SF-1 LBD luciferase reporter; at 10 µM; hits give high values; % increase over DMSO SF-1-specific signal. A digest of the protocol:
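material = CHO-K1 cells with Gal4–hSF-1 LBD chimera plus Gal4-driven luciferase | compound = 10 µM single point, 1% DMSO | incubation = 20 h compound exposure at 37 °C after 1 h cell settling | measured by = SteadyLite luciferase luminescence | evaluation = percent activation relative to DMSO median and mock-transfected background | control set = DMSO negative control and −SF1 background wells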
A general note: In a reporter assay the amount or activity of a reporter protein is the signal.
Turning to `CCc1nc(N2CCN(c3nc(C)cc(C)n3)CC2)c2oc3ccccc3c2n1`, the activation is 12% (inactive).

Consider `COC(=O)c1sc(NC(=O)c2ccc(OC)cc2OC)nc1C`, for which the activation is -57.8% (inactive). Then `O=C1CCC(C(=O)Nc2ccc(OC(F)F)cc2)N1` (stereo unspecified), with -10.9% (inactive). The same measure for `Cc1nnc(NC(=O)CCC(=O)N2CCC(C)CC2)s1`: 0.2% (inactive).

As to `Cc1ccc(Cn2ccc(NC(=O)C3C4CCC(C4)C3C(=O)O)n2)cc1` (stereo unspecified), the activation is 3.1% (inactive). The same measure for `CN(C(=O)c1ccccn1)c1nnc(-c2ccccn2)s1`: 56.6% (active). Then `Cc1ccccc1OCCC(=O)Nc1c(C)n(C)n(-c2ccccc2)c1=O`, with 13.7% (inactive); and `CCOC(=O)C1CCN(Cc2coc3ccc(Cl)cc3c2=O)CC1`, with -25.8% (inactive).

On to `O=S(=O)(NCC1CCCO1)c1ccc2ccccc2c1` (stereo unspecified), for which the activation is -16.7% (inactive). Then `CN(Cc1ccccc1)C(=O)CCNC(=O)Cn1cnc2ccccc2c1=O`, with -16% (inactive). Turning to `COc1ccc(N2C(=O)c3cccc4cccc(c34)C2=O)nn1`, the activation was 0.5% (inactive).

As to `c1ccc(CSc2nnc(-c3ccco3)n2Cc2ccccc2)cc1`, the activation was 76% (active).

`COc1ccccc1-c1cc(C(=O)N2CCCCC2)no1`: the activation is 82.1% (active).

In the case of `Fc1cc(F)c2nc(N3CCOCC3)sc2c1`, the activation was 52.6% (active). Then `CCS(=O)(=O)N1CCCC(C(=O)NCCCN(C)Cc2ccccc2)C1` (stereo unspecified), with -14.4% (inactive); and `CS(=O)(=O)c1ccc2nc(NC(=O)C3C4C=CC(C4)C3C(=O)O)sc2c1` (stereo unspecified), with 8.1% (inactive); and `COCCOC(=O)C1=C(C)Nc2nc(C)nn2C1c1ccccc1` (stereo unspecified), with 4.8% (inactive). Then `COc1ccc(-c2noc(-c3cccc(OC)c3OC)n2)cc1OC`, with 100% (active); and `CC(NC(=O)c1cc(-c2ccccc2)on1)c1ccccc1` (stereo unspecified), with 1.6% (inactive); and `COc1ccc(OC)c(C2N(c3ccccn3)C(=O)C3CCCN32)c1` (stereo unspecified), with -12.3% (inactive). On to `Cc1cc(Br)ccc1NC(=O)C1CCCO1` (stereo unspecified), for which the activation was -10.5% (inactive). As for `CCCCOc1ccc(NC(=O)CSCC(=O)OCC)cc1`, the activation is -6.4% (inactive). The same measure for `COc1cccc2sc(Nc3nc(C)c(C(C)=O)s3)nc12`: 109% (active); for `CN(C)CCSc1nc(N)c2c3c(sc2n1)COC(C)(C)C3`: 3.5% (inactive); for `CCOC(=O)c1ccc(-n2c(C)nc3c(cnn3-c3ccccc3C)c2=O)cc1`: 17.1% (inactive). The same measure for `COc1ccc2c(c1)CCc1c(C(=O)N3CCCC3)noc1-2`: 55.3% (active). For `COc1ccc(NC(=O)CSc2nnc(-c3cccs3)n2Cc2ccco2)cc1OC`, the activation was -6% (inactive). With `CCOC(=O)c1cc(NC(=O)c2cccnc2)cc(C(=O)OCC)c1`, the activation is -4.7% (inactive).

Consider `C=C(C)COc1ccc(-c2n[nH]c(C)c2-c2ccccc2OC)c(O)c1`, for which the activation was -12.7% (inactive). The same measure for `CCCOc1cccc(C(=O)Nc2nnn(CCC)n2)c1`: 26.3% (inactive); for `Cn1c(/C(C#N)=C2/CCCCCN2)nc2ccccc21`: 9.6% (inactive). The same measure for `CCCCOc1ccc(-c2nnc(-c3ccco3)o2)cc1`: 23.6% (inactive); for `CCc1ccccc1N(CC(=O)NCCSCc1ccco1)S(C)(=O)=O`: 4.6% (inactive); for `O=C(Nn1cnc2ccccc2c1=O)c1ccc(F)cc1Cl`: 64.7% (active). For `Cc1cc(C)nc(N2CCN(c3ncnc4c3oc3ccccc34)CC2)n1`, the activation is -8.8% (inactive). For `O=C(O)C1CCCCC1C(=O)Nc1ccc(Cl)cc1` (stereo unspecified), the activation was -2.8% (inactive). Then `Cc1ccc(C(c2nnnn2CS(=O)(=O)c2ccc(C)cc2)N2CCC(C(N)=O)CC2)cc1` (stereo unspecified), with -4.8% (inactive); and `Cn1c(=NC(=O)c2ccco2)sc2cccc(F)c21`, with 91.8% (active).

In the case of `COc1ccc(S(=O)(=O)NC2(C(F)(F)F)N=C3SCCN3C2=O)cc1` (stereo unspecified), the activation is 19.3% (inactive).

Regarding `Cn1nnnc1SCC(=O)N1CCN(Cc2ccccc2)CC1`, the activation was -17.2% (inactive).

Consider `COc1ccc(-c2cc(C(F)(F)F)n3nc(C(=O)N4CCOCC4)c(Cl)c3n2)cc1`, for which the activation was -9.4% (inactive). In the case of `Nc1ncc(-c2cc3ccccc3oc2=O)s1`, the activation is 79.3% (active).

`O=C(NCCCN1CCOCC1)c1cc(-c2ccc(Cl)cc2)on1`: the activation was -2.4% (inactive). Turning to `COc1cc(-c2nc(S(=O)(=O)c3ccc(Cl)cc3)c(N(C)C)o2)cc(OC)c1OC`, the activation was -17.6% (inactive). The same measure for `CN(C(=O)CSc1nnnn1-c1ccccc1)C1CCCCC1`: 34.6% (inactive); for `CNC(=O)c1ccc2nc(NC(C)=O)sc2c1`: 6.1% (inactive). As for `CC(C)(C)c1ccc(C(=O)CSc2ncn[nH]2)cc1`, the activation was 57.1% (active). The same measure for `CCN(CC(=O)Nc1ccc2c(c1)OCCO2)Cc1cc(=O)oc2cc(C)c(C)cc12`: -19.6% (inactive); for `COC(=O)c1sccc1NC(=O)c1csc2c1CCCC2`: -11.7% (inactive).

Turning to `O=C(Cn1c(=O)sc2ccccc21)Nc1ccc2c(c1)OCCO2`, the activation was -9.9% (inactive). Then `Fc1ccc2nc(Nc3nc4c(s3)CCCC4)sc2c1`, with 90% (active); and `COc1ccc(-n2nnnc2SCC(=O)c2ccc(OC)c(OC)c2)cc1`, with -4.4% (inactive).

In the case of `N#C/C=C1\Sc2ccccc2C(=O)N1CC(=O)N1CCN(S(=O)(=O)c2ccccc2)CC1`, the activation is 53.6% (active). The same measure for `Cc1ccc(-c2noc(CCC(N)=O)n2)cc1`: 9.8% (inactive).

For `O=C(Oc1cccnc1)c1cc2ccccc2oc1=O`, the activation is -8.6% (inactive). Take `CCCc1[nH]nc2c1C(c1ccc(Br)s1)C(C#N)=C(N)O2` (stereo unspecified): the activation is 15.9% (inactive).

Take `O=C(CN1CCN(C(=O)c2ccco2)CC1)Nc1ccc(Cl)c(C(F)(F)F)c1`: the activation was 11.1% (inactive). As to `COc1ccc(-c2nc(-c3ccccc3)no2)c(OC)c1`, the activation was -82.9% (inactive). The same measure for `CCCCCNC(=O)Cc1ccc(OC)cc1`: -9.8% (inactive); for `CCOC(=O)c1ccc(-c2ccc(C(=O)Nc3cccnc3)o2)cc1`: 51.3% (active). Turning to `Clc1cccc(Cl)c1Cn1nnc(-c2cccs2)n1`, the activation was 50.8% (active).

For `COC(=O)c1ccc(NC(=O)c2ccco2)cc1`, the activation is 85.3% (active). The same measure for `COc1ccc(OC)c(N=Cc2c(O)[nH]c3ccccc23)c1`: 0.1% (inactive); for `O=C(c1c(Cl)nc2sccn12)N1CCCc2ccccc21`: 4.7% (inactive).

On to `CC(=O)c1cc(C#N)c(SCC(=O)C(C)(C)C)nc1C`, for which the activation was 57.1% (active). The same measure for `COc1cc(OC)c(C(=O)NC2CCCCCC2)cc1OC`: 2% (inactive). Take `Cc1cc(C(F)(F)F)c(C#N)c(SCC(=O)NC2CC2)n1`: the activation is -6.7% (inactive).

Consider `N#Cc1nc(COc2ccc(-c3ccccc3)cc2)oc1NCc1cccnc1`, for which the activation is -9.1% (inactive). On to `O=C(CCc1ccccc1)Nc1cccc(-c2nnc(-c3ccco3)o2)c1`, for which the activation was 27.9% (inactive). With `CCOc1ccc2nc(NCCNS(=O)(=O)c3ccccc3)c(C#N)cc2c1`, the activation was 9.2% (inactive). In the case of `CCC(Oc1ccccc1)C(=O)NCc1cccnc1` (stereo unspecified), the activation is -4.9% (inactive). Then `CCOC(=O)c1cc(C)sc1NC(=O)C1CCC1`, with 9.7% (inactive). Consider `COc1ccc(CCNC(=O)c2cc(-c3ccc4c(c3)OCO4)on2)cc1OC`, for which the activation was 3.9% (inactive). Turning to `c1ccc(Nc2nc(-c3ccncc3)cs2)nc1`, the activation is 36.9% (inactive). Then `Cn1c(CC(=O)Nc2ccccc2)nnc1SCC(=O)c1ccccc1`, with 4.4% (inactive). Then `O=C(CSc1nnc2ccccn12)c1ccccc1`, with 55.3% (active); and `CCOC(=O)c1c(C)[nH]c(C(=O)COc2ccc3c(c2)OCO3)c1C`, with 28.5% (inactive). The same measure for `CCCn1c(O)c(CN2CCCC(C)C2)c(C)c(C#N)c1=O` (stereo unspecified): -4.9% (inactive); for `CCC(=O)Nc1cccc(NC(=O)c2cccnc2)c1`: -0.4% (inactive); for `COc1ccc(C(=O)Nc2ccc(S(=O)(=O)Nc3onc(C)c3C)cc2)cc1OC`: -3.3% (inactive). On to `CC(=O)Nc1ccn(Cc2c(F)cccc2Cl)n1`, for which the activation is 42.1% (inactive).

Consider `O=C(O)[C@@H]1CCCN1c1ncnc2sc3c(c12)CCC3`, for which the activation is -13.4% (inactive). For `COC(=O)C(NC(C)=O)(Nc1nc2c(s1)CCCC2)C(F)(F)F` (stereo unspecified), the activation is -0.1% (inactive).

With `Cc1nnc(SCCCn2c(N3CCCCC3)nc3c2c(=O)[nH]c(=O)n3C)s1`, the activation is -12.6% (inactive). With `CCOC(=O)c1[nH]c2ccc(OC)cc2c1NC(=O)CCN1CCN(Cc2ccccc2)CC1`, the activation is -7.7% (inactive). Then `COc1ccc2c(c1)CCc1c(C(=O)N3CCc4ccccc4C3)noc1-2`, with 2.4% (inactive).

As to `COc1cc(NS(=O)(=O)c2ccccc2)ccc1-n1nc(C)cc1C`, the activation was -10.6% (inactive).

`CCOc1ccc(-c2nnc(-c3ccco3)o2)cc1`: the activation was -48% (inactive).

`COc1ccc(NC(=O)C2CCCN(S(=O)(=O)c3cccc4cccnc34)C2)cc1` (stereo unspecified): the activation was 5.1% (inactive). Then `Cc1ccc(S(=O)(=O)NCc2cn3ccsc3n2)c(C)c1`, with -0.8% (inactive).

Regarding `O=C(NCc1cn2ccsc2n1)Nc1ccc(Cl)cc1`, the activation was -1.8% (inactive). `O=C(CSc1nnc(-c2ccco2)n1CC1CCCO1)c1ccccc1` (stereo unspecified): the activation was 16.7% (inactive). On to `COc1ccc(NC(=O)c2c(C)oc3c2CCCC3)cc1`, for which the activation is 26.5% (inactive). The same measure for `O=C(c1cccnc1NCc1ccccc1)N1CCOCC1`: -2.1% (inactive). For `COc1ccc(Cn2nnc3c(=O)[nH]c(C4CCN(C(=O)c5ccccc5Cl)CC4)nc32)cc1`, the activation is -2.2% (inactive).

Regarding `COc1ccc(NC(=O)c2ccc(OC)cc2)cc1`, the activation is 30.5% (inactive).

On to `CCn1c(SCC(=O)Nc2nc3ccc(OC)cc3s2)nnc1-c1ccoc1C`, for which the activation was 13.2% (inactive). Take `COc1cccc(N(CC(=O)Nc2cccc(N(C)S(C)(=O)=O)c2)S(C)(=O)=O)c1`: the activation is 1.3% (inactive). The same measure for `CCc1nnc(NC(=O)CCC(=O)O)s1`: -8.1% (inactive); for `Cc1ccsc1-c1nc(CSCC(=O)NCCN2CCCC2)c(C)o1`: 3.6% (inactive); for `CC(C)(C)NC(=O)Cn1nnc(-c2ccccc2Cl)n1`: 50% (active).
